# Measurements as given in ChEMBL document CHEMBL4330067, “Synthesis and mechanistic studies of diketo acids and their bioisosteres as potential antibacterial agents” (Eur J Med Chem, 2019).
# The source made the active and inactive calls. The rule behind the calls is not given here.
# Columns and labels:
# Escherichia coli [1] = assay: Antibacterial activity against Escherichia coli MRAE32 at 512 ug/mL after 24 hrs by broth dilution assay relative to control; format: functional
# Summary of the method: (§1)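 Multidrug-resistant E. coli isolates in Luria broth, test range 8 to 1024 µg/mL (ciprofloxacin 0.49 to 63.3 µg/mL). Inoculum 10 µL of a 1000-fold diluted 0.1 OD600 culture, incubated overnight at 37 °C. OD read at 600 nm. % inhibition = (a−b)/a×100, with media and compound-colour blanks subtracted.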
# [2] = system: Mycobacterium tuberculosis; assay: Inhibition of Mycobacterium tuberculosis methionine aminopeptidase 1C at 100 uM using Met-AMC as substrate relative to control
# Summary of the method: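 Purified MtMetAP1c (4 µM) in 50 mM Hepes pH 7.5 with 150 mM KCl and CoCl2 at three molar equivalents of enzyme. Substrate was L-Met-AMC at 50, 100 or 150 µM. Compounds came from 10 mM DMSO stocks. Percent inhibition was taken against the uninhibited control.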
# [3] = Inhibition of Enterococcus faecalis methionine aminopeptidase 1A using Met-AMC as substrate by Dixon method
# Summary of the method: (§2)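 Purified MetAP at 4 µM in 50 mM HEPES with 150 mM KCl and CoCl2 at 3 molar equivalents of enzyme. pH 7.5 for SpMetAP1a and EfMetAP1a, pH 8.0 for HsMetAP1b. Substrate L-Met-AMC at 50, 100 and 150 µM. Compounds (10 mM DMSO stocks) tested over 1 to 120 µM for % inhibition; Ki by Dixon method.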
# Escherichia coli [4] = assay: Antibacterial activity against Escherichia coli MRAE33 after overnight incubation; format: functional; summary of the method: as §1
# Streptococcus pneumoniae [5] = assay: Induction of cellular damage in Streptococcus pneumoniae assessed as distorted cell membrane at MIC after 1 hr by TEM analysis; format: functional, organism-based
# CHO = assay: Cytotoxicity against CHO cells at 300 ug/mL after 48 hrs by MTT assay; format: cell-based, Cricetulus griseus; conditions: chinese hamster
# Summary of the method: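 MTT assay: cells maintained in DMEM with 10% FBS and penicillin/streptomycin at 37 °C, 5% CO2. Seeded at approx. 2×10⁴ cells/well, 24 h before treatment, then exposed to 10 to 400 µg/mL for 48 h at 37 °C. MTT (5 mg/mL stock in PBS) added for 4 h, formazan dissolved in DMSO, A570 read. Triplicate wells; viability given relative to untreated cells.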
# Escherichia coli [6] = assay: Antibacterial activity against Escherichia coli MRAE44 after overnight incubation; format: functional; summary of the method: as §1
# [7] = Inhibition of human methionine aminopeptidase 1B using Met-AMC as substrate by Dixon method; summary of the method: as §2
# Escherichia coli [8] = assay: Antibacterial activity against Escherichia coli MRC17 at 512 ug/mL after 24 hrs by broth dilution assay relative to control; format: functional; summary of the method: as §1
# Escherichia coli [9] = assay: Antibacterial activity against Escherichia coli MROB11 after overnight incubation; format: functional; summary of the method: as §1
# Homo sapiens = species: Homo sapiens; assay: Inhibition of human methionine aminopeptidase 1B at 100 uM using Met-AMC as substrate relative to control; summary of the method: as §2
# Escherichia coli [10] = assay: Antibacterial activity against Escherichia coli MRAE33 at 1024 ug/mL after 24 hrs by broth dilution assay relative to control; format: functional; summary of the method: as §1
# Escherichia coli [11] = assay: Antibacterial activity against Escherichia coli MRA11 after overnight incubation; format: functional; summary of the method: as §1
# Escherichia coli [12] = assay: Antibacterial activity against Escherichia coli MRAE44 at 1024 ug/mL after 24 hrs by broth dilution assay; format: functional, organism-based; summary of the method: as §1
# Enterococcus faecalis = assay: Antibacterial activity against Enterococcus faecalis MTCC 439 after 24 hrs by broth dilution assay; format: functional; conditions: MTCC 439, 24 h
# Summary of the method: (§3)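 Broth dilution per NCCLS in nutrient broth, serial dilutions 1000 to 7.8 µg/mL, DMSO below 4% final. Inoculum approx. 2.5×10⁶ cells/mL, 37 °C with shaking at 150 rpm for 24 h. MIC taken as the lowest concentration with no visible growth. Ciprofloxacin served as positive control.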
# Streptococcus pneumoniae [13] = assay: Antibacterial activity against Streptococcus pneumoniae MTCC 655 after 24 hrs by broth dilution assay; format: functional; conditions: MTCC 655, 24 h; summary of the method: as §3
# Escherichia coli [14] = assay: Synergistic antibacterial activity against Escherichia coli MRC17 after 18 hrs in presence of ciprofloxacin by checkerboard method; format: functional; conditions: MRC17, 18 h
# Summary of the method: (§4)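 Checkerboard combination with ciprofloxacin in Mueller-Hinton broth: compound 1024 to 16 µg/mL crossed with ciprofloxacin 128 to 2 µg/mL. Inoculum 5×10⁵ CFU/mL suspension, 18 h at 37 °C. Fractional inhibitory concentration index derived from the combination.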
# Escherichia coli [15] = assay: Antibacterial activity against Escherichia coli MRC24 at 512 ug/mL after 24 hrs by broth dilution assay relative to control; format: functional; summary of the method: as §1
# Pseudomonas aeruginosa [16] = assay: Antibacterial activity against Pseudomonas aeruginosa MTCC 2453 after 24 hrs by broth dilution assay; format: functional; conditions: MTCC 2453, 24 h; summary of the method: as §3
# Escherichia coli [17] = assay: Synergistic antibacterial activity against Escherichia coli MRC17 assessed as fractional inhibitory concentration index after 18 hrs in presence of ciprofloxacin by checkerboard method; format: functional
# Summary of the method: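 Checkerboard combination against MDR E. coli. Test agent gradient 1024–16 µg/mL crossed with ciprofloxacin 128–2 µg/mL in Mueller-Hinton broth. Wells were inoculated with a 5 × 10⁵ CFU/mL suspension and incubated 18 h at 37 °C. Interaction was expressed as the fractional inhibitory concentration index (FICI).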
# Escherichia coli [18] = assay: Synergistic antibacterial activity against Escherichia coli MRC17 assessed as ciprofloxacin MIC at 16 to 1024 ug/mL after 18 hrs by checkerboard method; format: functional; conditions: MRC17, 18 h; summary of the method: as §4
# Escherichia coli [19] = assay: Synergistic antibacterial activity against Escherichia coli MRA11 assessed as fractional inhibitory concentration index after 18 hrs in presence of ciprofloxacin by checkerboard method; format: functional; summary of the method: as §4
# Pseudomonas aeruginosa [20] = assay: Bactericidal activity against Pseudomonas aeruginosa at sub-MIC after 10 hrs by spectrophotometric analysis; format: functional, organism-based
# Summary of the method: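 Growth kinetics in 50 mL nutrient broth seeded at approx. 2×10⁶ cells/mL, compound at 2MIC, MIC and ½MIC, 37 °C at 160 rpm. Ciprofloxacin 10 µg/mL as positive control. 1 mL aliquots taken every 2 h from 0 to 22 h. Turbidity read at 600 nm and OD plotted against time.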
# Escherichia coli [21] = assay: Antibacterial activity against Escherichia coli MRAE26 at 1024 ug/mL after 24 hrs by broth dilution assay relative to control; format: functional; summary of the method: as §1
# Escherichia coli [22] = assay: Synergistic antibacterial activity against Escherichia coli MRAE33 assessed as fractional inhibitory concentration index after 18 hrs in presence of ciprofloxacin by checkerboard method; format: functional; summary of the method: as §4
# Escherichia coli [23] = assay: Antibacterial activity against Escherichia coli MRAE32 after overnight incubation; format: functional; summary of the method: as §1
# Pseudomonas aeruginosa [24] = assay: Anti-biofilm activity against Pseudomonas aeruginosa after 24 hrs by XTT assay; format: functional, organism-based
# Summary of the method: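 Biofilm XTT reduction assay: serial dilutions 1000 to 7.8 µg/mL in tryptic soy broth, inoculum approx. 5×10⁵ CFU/mL, 37 °C for 24 h static. Non-adherent cells removed by PBS wash, XTT added, 90 min at 37 °C in dark, absorbance at 490 nm. IC50 (50% inhibition of biofilm formation) read from dose-response curves.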
# Escherichia coli [25] = assay: Antibacterial activity against Escherichia coli MROB11 at 512 ug/mL after 24 hrs by broth dilution assay relative to control; format: functional; summary of the method: as §1
# Klebsiella pneumoniae = assay: Antibacterial activity against Klebsiella pneumoniae ATCC 700603 after 24 hrs by broth dilution assay; format: functional; conditions: Klebsiella pneumoniae, 700603, 24 h; summary of the method: as §3
structure (smiles),measurement,setting,value
Cc1c(C(=O)/C=C(\O)C(=O)N[C@H](C)C(=O)O)oc2ccc(Br)cc12,Activity,Escherichia coli [1],100%
same,inhibition,[2],87.7%
same,Ki,[3],11.9 µM
same,ICmax,Escherichia coli [4],1024 µg/mL
same,MIC,"Escherichia coli [4]; Escherichia coli, MRAE33",1020 µg/mL
same,Activity,Streptococcus pneumoniae [5],Active
same,Activity,CHO,Toxic
same,ICmax,Escherichia coli [6],1024 µg/mL
same,Ki,[7],22.1 µM
same,Activity,Escherichia coli [8],100%
same,ICmax,Escherichia coli [9],512 µg/mL
same,inhibition,Homo sapiens,87.5%
same,Activity,Escherichia coli [10],>95%
same,ICmax,Escherichia coli [11],512 µg/mL
same,MIC,"Escherichia coli [11]; Escherichia coli, MRA11",512 µg/mL
same,Activity,Escherichia coli [12],Active
same,MIC,Enterococcus faecalis,125 µg/mL
same,MIC,Streptococcus pneumoniae [13],62.5 µg/mL
same,MIC,Escherichia coli [14],512 µg/mL
same,Activity,Escherichia coli [15],100%
same,MIC,Pseudomonas aeruginosa [16],250 µg/mL
same,fractional inhibitory concentration index (FICI),Escherichia coli [17],1.5
same,MIC,Escherichia coli [18],64 µg/mL
same,fractional inhibitory concentration index (FICI),Escherichia coli [19],1.125
same,Activity,Pseudomonas aeruginosa [20],Active
same,Activity,Escherichia coli [21],>95%
same,fractional inhibitory concentration index (FICI),Escherichia coli [22],1.0156
same,ICmax,Escherichia coli [23],512 µg/mL
same,IC50,Pseudomonas aeruginosa [24],1.69 µg/mL
same,Activity,Escherichia coli [25],100%
same,MIC,Klebsiella pneumoniae,500 µg/mL
